From ChEMBL document CHEMBL1123305, “Synthesis and gastric antisecretory properties of alpha chain diene derivatives of misoprostol” (1986)

Experiments:
Canis familiaris [1] = experiment: Intravenous gastric antisecretory activity against histamine-stimulated Heidenhain Pouch (HP) dogs at 1 ug/kg; format: functional; details: Canis lupus familiaris, Stomach
How it was run: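 Conscious, 18-h-fasted Heidenhain pouch dogs in Pavlov stands, iv 0.15 M NaCl infusion, used at most weekly. Histamine 1.0 mg/h was infused after a 15–30-min basal period. At steady state (about 1 h), a single iv bolus was given in ethanol stock diluted with isoosmotic pH 7.4 phosphate buffer (≤20% ethanol). Acid was titrated to pH 7.0 over 15-min collections; percent inhibition was taken from maximum inhibition of total acid output.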

Canis familiaris [2] = species: Canis familiaris; experiment: Relative gastric antisecretory effect in histamine-stimulated gastric fistula (GF) dogs; details: Canis lupus familiaris, Stomach
Rattus norvegicus = species: Rattus norvegicus; experiment: Effect determining the diarrheagenic activity in rats; format: functional
How it was run: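 Adult male Charles River rats (210–230 g), housed singly and fasted 24 h, n = 6–12. Logarithmically graded oral doses were given. Diarrhea was scored all-or-none hourly to 8 h. ED50 and approximate asymptotic 95% confidence limits came from a maximum-likelihood logistic dose–response fit.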

Canis familiaris [3] = species: Canis familiaris; experiment: Oral gastric antisecretory effect in histamine-stimulated Heidenhain Pouch (HP) dogs; format: functional; details: Canis lupus familiaris, Stomach, in the assay text read “gastric fistula (GF)” for “Heidenhain Pouch (HP)”
How it was run: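 Conscious gastric fistula dogs, 4–12 per dose, three doses. After a 30-min basal period, drug was given intragastrically via dosing plug and the cannula closed for 30 min. Histamine was then infused at 15 μg/kg per h, with 30-min collections for 4 h. Acid was titrated to pH 7.0. ED50 is the dose giving 50% inhibition of 4-h total acid output. Relative potency and 95% limits came from bioassay analysis.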

[4] = Ratio of ED50 value of diarrheal effect to that of ED50 value of antisecretory effect; format: functional
How it was run: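 Ratio of rat oral diarrheal ED50 at 8 h to intragastric antisecretory ED50 in histamine-stimulated gastric fistula dogs (4-h total acid output).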

| SMILES | inhibition in vivo at 0.001 mg/kg (Canis familiaris [1]) [%] | Relative potency (Canis familiaris [2]) | ED50 (Rattus norvegicus) [µg/kg] | ED50 (Canis familiaris [3]) [µg/kg] | Ratio [4] |
| --- | --- | --- | --- | --- | --- |
| CCCCC(C)(O)C/C=C/[C@H]1[C@H](O)CC(=O)[C@@H]1CC/C=C\C=C\C(=O)OC (stereo not given in full) | 41 | – | – | – | – |
| CCCCC(C)(O)C/C=C/[C@H]1[C@H](O)CC(=O)[C@@H]1C/C=C/C=C\CC(=O)OC (stereo not given in full) | 96 | – | – | – | – |
| CCCCC(C)(O)C/C=C/[C@H]1[C@H](O)CC(=O)[C@@H]1CC/C=C\CCC(=O)OC (stereo not given in full) [ENISOPROST] | 92 | 1 | 62 | 0.05 | 1240 |
| CCCCC(C)(O)C/C=C/[C@H]1[C@H](O)CC(=O)[C@@H]1C/C=C\C=C\CC(=O)OC (stereo not given in full) | 83 | 0.31 | 570 | 0.08 | 7120 |
| CCCCC(C)(O)C/C=C/[C@H]1[C@H](O)CC(=O)[C@@H]1C/C=C\C/C=C/C(=O)OC (stereo not given in full) | 0 | – | – | – | – |
| CCCCC(C)(O)C/C=C/[C@H]1[C@H](O)CC(=O)[C@@H]1C/C=C/C=C/CC(=O)OC (stereo not given in full) | 21 | – | – | – | – |
| CCCCC(C)(O)C/C=C/[C@H]1[C@H](O)CC(=O)[C@@H]1CCCCCCC(=O)OC (stereo not given in full) [MISOPROSTOL] | 79 | 0.08 | – | 0.28 | 1310 |
| CCCCC(C)(O)C/C=C/[C@H]1[C@H](O)CC(=O)[C@@H]1C/C=C/C/C=C/C(=O)OC (stereo not given in full) | 68 | – | – | – | – |
| CCCCC(C)(O)C/C=C/[C@H]1[C@H](O)CC(=O)[C@@H]1CC/C=C/C=C/C(=O)OC (stereo not given in full) | 53 | – | – | – | – |
